Experimental data as given in the RNAGym collection of RNA variant scans (doi:10.1126/science.aae0568).
This sample holds only a part of the variants without activity.

B1: tRNA (parent)
chain: GUUCCGUUGGCGUAAUGGUAACGCGUCUCCCUCCUAAGGAGAAGACUGCGGGUUCGAGUCCCGUACGGAACG

Variants of: B1
Experiment: yeast fitness relative to wild type (ratio to wild type); higher = fitter; tRNA-Arg(CCU), competitive growth, 37 C, YPD
In short: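 Start and end populations of a pooled competition were compared by 100-nucleotide paired-end sequencing of gene amplicons. The Saccharomyces cerevisiae strains carried tRNA-Arg(CCU) gene variants at the native genomic locus, synthesised with a 3% per-site mutation rate at 69 sites, and competed in YPD at 37°C for 24 hours in six parallel replicates. Darwinian fitness relative to wild type was based on the change in genotype frequencies. Genotypes required ≥ 100 starting reads, and estimates < 0.5 were set to 0.5.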
Work on A45G G51A G67A yielded a yeast fitness of 0.601. A45U C61G C66U gave a yeast fitness of 0.53. U47G U54C showed a yeast fitness of 0.504. For G48C G52C A57C G58A, the yeast fitness was ≤ 0.5. A45U U59G showed a yeast fitness of 0.66. With A45U U59C the yeast fitness was 0.897. In the case of C46G U54A C62U, the yeast fitness is reported as ≤ 0.5. In the case of U47A C55A G68A, the yeast fitness is reported as 0.532. With U47C A65C the yeast fitness was 1.04. Variant U47A C61U A70C has a yeast fitness of 0.558. In the case of G48C U53C, the yeast fitness is reported as 0.694. For G48C U53G, the yeast fitness was 0.635. In the case of G48C G56A A70U, the yeast fitness is reported as 0.918. For U47C A57G C62U, the yeast fitness was ≤ 0.5. For A45G A57C, the yeast fitness was 0.668. U47A U53A showed a yeast fitness of 0.557. With G48C A65C C66G the yeast fitness was 0.557. In the case of U47A G67A, the yeast fitness is reported as 0.765. U47A G67C showed a yeast fitness of 0.88. G48A C62U A70U gave a yeast fitness of 0.824. In the case of G48A G67C, the yeast fitness is reported as 1.02. In the case of G48A G67A, the yeast fitness is reported as 0.91. For C46A C49G, the yeast fitness was 0.746. For C46A C49U, the yeast fitness was 0.958. Variant C46A A57G G68A has a yeast fitness of 0.605. Variant G48A A57U has a yeast fitness of 0.649. Variant U47G G50A C55A G56A has a yeast fitness of 0.533. For A45G C46G, the yeast fitness was 0.87. For U47A A70U, the yeast fitness was 1.06. With U47A A70G the yeast fitness was 0.921. For C46G C49A G68C A69G, the yeast fitness was ≤ 0.5. For U47C G68U, the yeast fitness was 1.1. U47C G68C showed a yeast fitness of 0.742. For G48A C55U A57G G68C, the yeast fitness was ≤ 0.5. With C46G C66U the yeast fitness was 0.928. Variant C46G C66G has a yeast fitness of 0.986. For C46U A57C U64C, the yeast fitness was ≤ 0.5. In the case of G48C A70U, the yeast fitness is reported as 1. Work on A45C U47A C66U yielded a yeast fitness of 0.595. G48C C62U G68C showed a yeast fitness of 0.557. A45U A65G A70C showed a yeast fitness of 0.754. With C46U C49G G51C C66G the yeast fitness was ≤ 0.5. For U47G A69C, the yeast fitness was 0.69. U47G A69U showed a yeast fitness of 0.764. In the case of U47A C61A, the yeast fitness is reported as 0.769. U47A C61G gave a yeast fitness of 0.69. With A45U C46U U53C the yeast fitness was 0.574. Work on G48C A69U yielded a yeast fitness of 0.95. A45G A65G A70C gave a yeast fitness of 0.666. In the case of U47G C62U A65C, the yeast fitness is reported as ≤ 0.5. For U47G C62U A65U, the yeast fitness was 0.64. With C46G U59C G68C the yeast fitness was ≤ 0.5. With A45U C61U the yeast fitness was 0.974. With C46G C61G C62A the yeast fitness was ≤ 0.5. With A45G C61A A65U the yeast fitness was ≤ 0.5. In the case of A45G C55A G56A G67A, the yeast fitness is reported as ≤ 0.5. In the case of C46U C60A A69U, the yeast fitness is reported as 0.57. In the case of U47C A65G G68C, the yeast fitness is reported as 0.546. With A45U G52A U64C A69U the yeast fitness was ≤ 0.5. Variant A45G G56A has a yeast fitness of 1.1. Work on A45G G58A U64A yielded a yeast fitness of 0.71. For U47G C49A G63A G68A, the yeast fitness was ≤ 0.5. In the case of C46U U54C G58C G67A, the yeast fitness is reported as ≤ 0.5. C46G C62G A69G showed a yeast fitness of 0.733. In the case of C46U G63C, the yeast fitness is reported as 0.753. For C46G C55G, the yeast fitness was 0.722. C46U U54C A69C gave a yeast fitness of 0.778. C46U C62U showed a yeast fitness of 1. C46U C62A gave a yeast fitness of 0.684. In the case of C46G A57C G58A G67A, the yeast fitness is reported as ≤ 0.5. For A45G C55U C61G A69C, the yeast fitness was ≤ 0.5. With U47A U54C the yeast fitness was 0.811. With U47C C60U C62A the yeast fitness was ≤ 0.5. With G48C C66A the yeast fitness was 0.633. In the case of G48A G51A, the yeast fitness is reported as 1.04. G48A A65G showed a yeast fitness of 0.981. Work on C46A C49G C55U yielded a yeast fitness of 0.563. In the case of C46A C49A C61A, the yeast fitness is reported as ≤ 0.5. With A45U C46U the yeast fitness was 1.09. C46A G63C gave a yeast fitness of 0.995. For G48A C49U A65G, the yeast fitness was 0.743. With A45G C49U A69U the yeast fitness was 1.04. Variant G48C C49U A70C has a yeast fitness of 0.592. For A45G A65G, the yeast fitness was 1.04. In the case of G48A G51A A69U, the yeast fitness is reported as 0.755. In the case of G48A G63A A70U, the yeast fitness is reported as 0.811. With C46G A69C the yeast fitness was 0.972. For C46G A69U, the yeast fitness was 1.03. U47C A57U showed a yeast fitness of 0.623. For A45C U64G, the yeast fitness was 0.654. Variant U47C A69C has a yeast fitness of 1.07. With A45U U53C G67A A69C the yeast fitness was 0.635. U47A G63A gave a yeast fitness of 0.823. C46G G67A gave a yeast fitness of 0.912. With C46G G67C the yeast fitness was 0.86. For C46G G51C A70C, the yeast fitness was ≤ 0.5. U47C U59G showed a yeast fitness of 0.936. With U47A C62A the yeast fitness was 0.683. Variant U47A C62U has a yeast fitness of 0.842. Work on G48C A65C yielded a yeast fitness of 0.989. In the case of G48C A57G G63A, the yeast fitness is reported as ≤ 0.5. With A45U C49U U64A the yeast fitness was 0.571. With U47A A65C C66G the yeast fitness was ≤ 0.5. Variant A45U U53C has a yeast fitness of 0.793. In the case of C46G G56A A57C C61U, the yeast fitness is reported as 0.575. Work on A45C U53A yielded a yeast fitness of 0.727. Work on A45C U53C yielded a yeast fitness of 0.823. For C46U U53C, the yeast fitness was 0.854. U47C G63A gave a yeast fitness of 0.949. With A45C G63A the yeast fitness was 0.85. C46U A70C showed a yeast fitness of 0.976. A45U C49A showed a yeast fitness of 0.57. Variant A45G A70G has a yeast fitness of 1.19. Work on A45G A70U yielded a yeast fitness of 0.913. Work on U47C G50C yielded a yeast fitness of 0.633. For U47G C60U A65C, the yeast fitness was ≤ 0.5. C46A A65C showed a yeast fitness of 0.973. C46A A65U showed a yeast fitness of 0.843. For A45G C61G A65C A70U, the yeast fitness was ≤ 0.5. In the case of U47C C49A A65G, the yeast fitness is reported as ≤ 0.5. G48A G56C showed a yeast fitness of 0.618. Work on A45C U59C A70C yielded a yeast fitness of 0.741. Work on G48C G56A yielded a yeast fitness of 0.905. With U47G C62U the yeast fitness was 0.633. Variant C46A C55A A65C has a yeast fitness of 0.533. A45C G67A gave a yeast fitness of 0.814. For U47A U59A U64G, the yeast fitness was ≤ 0.5. In the case of C46U C61G A70C, the yeast fitness is reported as ≤ 0.5. C46U A65U gave a yeast fitness of 0.883. In the case of G48A G52C U54C, the yeast fitness is reported as 0.542. Work on A45C U47C C49U yielded a yeast fitness of 0.806. Work on C46A C62U yielded a yeast fitness of 1.02. For A45G G58A C60U, the yeast fitness was 0.584. In the case of G48A A57G C61U C62U, the yeast fitness is reported as ≤ 0.5. U47A C66U gave a yeast fitness of 0.872. For C46U C49G, the yeast fitness was 0.997. Variant G48A U54A has a yeast fitness of 0.692. With U47C G58U G63A A65U the yeast fitness was ≤ 0.5. A45G G50C U54A G67A showed a yeast fitness of 0.803. Variant A45U C46A G63A has a yeast fitness of 1.06. With A45U C62U G63C the yeast fitness was ≤ 0.5. In the case of G48C G50A G67A, the yeast fitness is reported as ≤ 0.5. In the case of G48A U53C C60A C61U, the yeast fitness is reported as ≤ 0.5. In the case of A45U G48C A57C G67U, the yeast fitness is reported as ≤ 0.5. For A45U U54C U64A A69U, the yeast fitness was ≤ 0.5. A45U A65G G68A gave a yeast fitness of 0.73. For A45G U54C, the yeast fitness was 0.774. In the case of C46G C55G A69G, the yeast fitness is reported as ≤ 0.5. C46G G51A gave a yeast fitness of 0.766. In the case of C46G G51C, the yeast fitness is reported as 0.591. G48A C55U G63A gave a yeast fitness of 0.706. With U47C U64C the yeast fitness was 0.926. A45U C62G A65G showed a yeast fitness of 0.913. With U47G G52A the yeast fitness was ≤ 0.5. In the case of C46G C49G C62A, the yeast fitness is reported as 0.61. For C46A U64G, the yeast fitness was 0.82. In the case of G48A G58C C61A, the yeast fitness is reported as 0.601. A45G G68C gave a yeast fitness of 0.695. In the case of U47A A65U, the yeast fitness is reported as 0.68. In the case of U47A A65C, the yeast fitness is reported as 0.82. Variant A45U G52C has a yeast fitness of 0.642. G48A G68U A69C showed a yeast fitness of 0.524. With C46G U53A A65C the yeast fitness was ≤ 0.5. Variant C46A U53A has a yeast fitness of 0.738. Work on G48A C66U yielded a yeast fitness of 0.97. Variant C46U G50A G56C C62A C66U has a yeast fitness of 0.582. In the case of C46U G50A C61U, the yeast fitness is reported as 0.749.
